Data set [1] is described as follows: Cytotoxicity was measured under aerobic conditions by the clonogenic assay against Chinese hamster ovary (subline AA8) cells. It is filed as cell-based, Cricetulus griseus. On the set-up: unit not given here. The gist of the method: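 CHO AA8 cells were grown in alpha MEM with 10% FCS, then taken to unfed plateau phase in spinner flasks (1.0–1.3 × 10⁶ cells/mL). Cells were resuspended in 5% FCS medium, and cells and drug were pre-equilibrated separately for 45 min at 37 °C under flowing 5% CO₂ in air. Exposure was as stirred suspension for up to 3 h, with plating efficiency sampled over time. CT₁₀ is the concentration × time giving 10% survival.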

Data set [2] can be described thus: Equilibrium constant measured by the pulse radiolysis at pH 7. It is filed as ADME. The gist of the method:
(§1)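 Pulse radiolysis on a 1.8 MV linac (ca. 3 Gy in 0.2 μs) of solutions at 21 °C in a 2-cm pathlength cell, buffered at pH 7 with 2 mM sodium phosphate. Dose was set by aerated 10 mM KSCN absorbance at 472 nm. The equilibrium constant K for ArNO₂/ArNO₂•⁻ versus benzylviologen came from radical ratios over various substrate concentrations. E(1) was derived from K relative to E(BV²⁺/BV•⁺).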

Data set [3] relates to Nucleic Acid. As to the kind of experiment: Logarithm of association constant for binding to poly[d(A-T)], determined by ethidium displacement. It is filed as nucleic-acid assay. The gist of the method: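 Ethidium displacement assay with poly[d(A-T)], giving log association constant. No quenching corrections were applied.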
Data set [4] is described as follows: Compound''s one-electron reduction potential (E(1)) has been measured by radiolysis at pH 7. An outline of the steps:
as §1

Data set [5] in a line: Compound's one-electron reduction potential (E(1)) has been measured by radiolysis at pK1. The gist of the method:
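Calculated from E(1) measured at pH 7 using the paper's pH-dependence expression. Side-chain pKa values (pK2, pKr2) were assumed equal for all derivatives, and the acridine radical pKa was assumed 4.3 pH units above pK1.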

The nature of data set [6]: Relative lipophilicity of the compound. It is filed as physicochemical. The note with it: octanol/water.
Data set [7] can be described thus: Ratio of cytotoxicity determined in air to that of cytotoxicity determined in N2 was measured under aerobic conditions to hypoxic conditions by the clonogenic assay against Chinese hamster ovary (subline AA8) cells. It is filed as cell-based, Cricetulus griseus. As to conditions: subline AA8 (CHO-AA8). An outline of the steps: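 Clonogenic survival of plateau-phase AA8 cells in stirred suspension at 37 °C. Cells and drug were pre-gassed separately for 45 min with 5% CO₂ in air or in N₂, then mixed using a gas-purged syringe. Plating efficiency was sampled over up to 3 h. Drug levels were chosen to give similar killing rates under both gases. Ratio = CT₁₀(air)/CT₁₀(N₂), where CT₁₀ is concentration × time for 10% survival.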

Data set [8] is described as follows: Dissociation constant of the compound. It is filed as physicochemical.
Data set [9] in a line: Dissociation constant was determined. It is filed as physicochemical.

On to `CN(C)CCCNc1c2ccccc2nc2cccc([N+](=O)[O-])c12` [NITRACRINE], for which, in data set [1], the CT10 came to 0.47. The molecule further displayed a K in data set [2] of 18 M⁻¹. The Log K in data set [3] is 6.92 M-1. For the same molecule, the E was -303 mV in data set [4] and -270 mV in data set [5]. In data set [6], this molecule returned a Rm of -0.85. Besides, the selectivity ratio in data set [7] was 9.9. The same molecule yielded a pKa in data set [8] of 6.21.
For `CN(C)CCCNc1c2ccccc2nc2c(Cl)ccc([N+](=O)[O-])c12`, the CT10 in [1] turned out to be 0.68. The K in [2] was 7 M⁻¹. Further, in [3], the Log K is 5.95 M-1. Moreover, the E is -325 mV in data set [4] and -225 mV in data set [5]. This molecule also returned a Rm in data set [6] of -0.25. The selectivity ratio in data set [7] was found to be 13.6. In data set [8], the pKa was found to be 5.
`CN(C)CCCNc1c2ccccc2nc2c(F)ccc([N+](=O)[O-])c12` showed a CT10 in [1] of 2. In data set [2], this molecule had a K of 2.4 M⁻¹. For the same molecule, the Log K in data set [3] was 6.15 M-1. In addition, the E is -354 mV in data set [4] and -277 mV in data set [5]. Moreover, the Rm in [6] is reported as -0.46. Also, the selectivity ratio in data set [7] stood at 5.3. The molecule further registered a pKa in data set [8] of 5.41.
For the molecule `Cc1ccc([N+](=O)[O-])c2c(NCCCN(C)C)c3ccccc3nc12`, the CT10 in data set [1] is 2. Further, in data set [2], the K was 8.8 M⁻¹. The Log K in data set [3] was 7.23 M-1. Moreover, the E was -321 mV in [4] and -292 mV in data set [5]. Also, the Rm in data set [6] is reported as -0.76. Also, the selectivity ratio in [7] was determined as 10. In [8], this molecule returned a pKa of 6.29.
Molecule `CN(C)CCCNc1c2ccccc2nc2c(N(C)C)ccc([N+](=O)[O-])c12` registered a CT10 in data set [1] of 720. Further, the K in [2] stood at 5.3 M⁻¹. Moreover, in data set [3], the Log K was 7.11 M-1. In addition, the E in data set [4] was -334 mV; in data set [5] it was -314 mV. Besides, in [6], the Rm was -0.63. In addition, the selectivity ratio in data set [7] is 16. Moreover, the pKa in [8] turned out to be 6.47.
Molecule `COc1ccc([N+](=O)[O-])c2c(NCCCN(C)C)c3ccccc3nc12` yielded a CT10 in [1] of 22. In addition, the K in data set [2] worked out at 1.9 M⁻¹. The Log K in data set [3] was 6.76 M-1. The E was -361 mV in data set [4] and -346 mV in data set [5]. This molecule displayed a Rm in data set [6] of -0.88. Besides, the selectivity ratio in data set [7] worked out at 16. Further, the pKa in [8] was determined as 6.61.
For the molecule `CN(C)CCCNc1c2ccccc2nc2c(N(CCO)CCO)ccc([N+](=O)[O-])c12`, in [1], the CT10 was found to be 540. Further, in data set [3], the Log Ke was 6.73 M-1. Further, the Rm in [6] was -0.74. Besides, in data set [7], the selectivity ratio came to 6. The pKa in data set [8] amounted to 6.53.
For `COC(=O)c1ccc([N+](=O)[O-])c2c(NCCCN(C)C)c3ccccc3nc12`, in data set [1], the CT10 is reported as 8. This molecule came in with a K in data set [2] of 175 M⁻¹. Further, in [9], the pKa amounted to 5.35. For the same molecule, in data set [3], the Log K was 6.06 M-1. Moreover, the results for the E in [4] and in data set [5] were -244 mV and -164 mV, respectively. Also, the selectivity ratio in data set [7] was determined as 0.32.
As for `CC(=O)OCCN(CCOC(C)=O)c1ccc([N+](=O)[O-])c2c(NCCCN(C)C)c3ccccc3nc12`, the CT10 in [1] was determined as 575. This molecule also registered a K in data set [2] of 11.7 M⁻¹. Moreover, the Log K in data set [3] was 6.5 M-1. Also, the values for the E in data set [4] and in data set [5] were -314 mV and -280 mV, respectively. The same molecule showed a Rm in [6] of -0.29. The selectivity ratio in [7] turned out to be 11.5. The pKa in [8] is 6.2.

For the origin of these results see ChEMBL document CHEMBL1124328, “Hypoxia-selective antitumor agents. 1. Relationships between structure, redox properties and hypoxia-selective cytotoxicity for 4-substituted derivatives of nitracrine” (J Med Chem, 1989).
